Experimental data collected from several papers.
SLC6A4: Sodium-dependent serotonin transporter (SLC6A4, Homo sapiens, UniProt P31645)
rep main protease: Replicase polyprotein 1ab, main protease (rep, Porcine epidemic diarrhea virus, UniProt P0C6Y4)

Structure (SMILES)	target	assay	conditions	quantity	result
O=C(O)c1cccc(-c2noc(-c3ccccc3F)n2)c1	Flavin reductase (NADPH) (BLVRB, Homo sapiens, UniProt P30043)	binding, SPR	–	kon	3060 M⁻¹ s⁻¹
O=C(NCc1cc(O)c(O)c(Br)c1)c1cccc(C(F)(F)F)c1	Replicase polyprotein 1ab, papain-like protease (rep, Porcine epidemic diarrhea virus, UniProt P0C6Y4)	enzyme activity, inhibitor, FRET	10 µM	inhibition	102%
C1=C/COCc2cc(ccc2OCCN2CCCC2)Nc2nccc(n2)-c2cccc(c2)COC/1	Rhodopsin kinase GRK7 (GRK7, Homo sapiens, UniProt Q8WTQ7)	binding	0.1 µM	remaining binding	86%
N#CC[C@@]12C[C@@H]1[C@@H](n1cnc3c(NCCCCCCc4ccccc4)nc(I)nc31)[C@H](O)[C@@H]2O	SLC6A4	ligand displacement, radioligand	10 µM	inhibition	56%
CCCCC(=O)Nc1ccc(-c2ccc3ncn(CCC)c(=O)c3c2)cn1	BDNF/NT-3 growth factors receptor (NTRK2, Homo sapiens, UniProt Q16620)	binding, competition with immobilised ligand	0.5 µM	remaining binding	100%
CCOC(=O)[C@@]12C[C@@H]1[C@@H](n1cnc3c(NCc4cccc(Cl)c4)nc(C#Cc4ccc(Cl)s4)nc31)[C@H](O)[C@@H]2O	SLC6A4	ligand displacement, radioligand	10 µM	inhibition	13%
O=C(NCc1cc(O)c(O)c(Br)c1)c1ccc2ccccc2n1	rep main protease	enzyme activity, inhibitor, FRET	10 µM	inhibition	62.4%
COc1cc(-c2cc(C(C)=O)n3ccccc23)c(OC)cc1Cn1ccnc1	Bromodomain adjacent to zinc finger domain protein 2B, bromodomain (BAZ2B, Homo sapiens, UniProt Q9UIF8)	thermal stability, DSF	–	ΔTm	2.1 °C
COc1cc(CNC(=O)c2ccc3ccccc3n2)cc(Br)c1OC	rep main protease	enzyme activity, inhibitor, FRET	10 µM	inhibition	85.2%
CCOC(=O)[C@@]12C[C@@H]1[C@@H](n1cnc3c(NCCCCCCc4ccccc4)nc(I)nc31)[C@H](O)[C@@H]2O	SLC6A4	ligand displacement, radioligand	10 µM	inhibition	68%
COc1cc(CNC(=O)c2ccc(N(C)C)cc2)cc(Br)c1OC	rep main protease	enzyme activity, inhibitor, FRET	10 µM	inhibition	32.3%
CCOC(=O)[C@@]12C[C@@H]1[C@@H](n1cnc3c(NCCCCCc4ccccc4)nc(C#Cc4ccc(Cl)s4)nc31)[C@H](O)[C@@H]2O	SLC6A4	ligand displacement, radioligand	10 µM	inhibition	-14%
COc1ccc(C(=O)NCc2cc(O)c(O)c(Br)c2)cc1OC	rep main protease	enzyme activity, inhibitor, FRET	10 µM	inhibition	74.7%
CCOC(=O)[C@@]12C[C@@H]1[C@@H](n1ccc3c(NCCCCCc4ccccc4)nc(C#Cc4ccccc4)nc31)[C@H](O)[C@@H]2O	SLC6A4	ligand displacement, radioligand	10 µM	inhibition	29%
Cc1cc(O)c(-c2ccc([C@@H](C)CN(C)C)cc2)c2c1[nH]c(=O)c1sccc12	Mitogen-activated protein kinase kinase kinase 20 (MAP3K20, Homo sapiens, UniProt Q9NYL2)	enzyme activity, inhibitor	0.1 µM	inhibition	-2.95%
